The values that follow come from ChEMBL document CHEMBL4017489, “Design, Synthesis, and Evaluation of New Selective NM23-H2 Binders as c-MYC Transcription Inhibitors via Disruption of the NM23-H2/G-Quadruplex Interaction” (J Med Chem, 2017).

Activity calls are given as the source filed them. The calls are words filed in the database; no cut-off is given here.

A short description of assay [1]: Binding affinity to Htg21 telomeric G-quadruplex DNA (unknown origin) at 40 uM after 30 mins by SPR analysis. A general note: Surface plasmon resonance follows binding to a sensor surface in real time, without labels.
A short description of assay [2]: Binding affinity to biotin-labeled 18-mer duplex DNA hairpin (unknown origin) at 40 uM after 30 mins by SPR analysis.
The target of assay [3] is T1, Nucleoside diphosphate kinase B (Homo sapiens, UniProt P22392). Kind of assay: Binding affinity to NM23-H2 (unknown origin) up to 40 uM by SPR analysis.
For assay [4], the target named is T1, Nucleoside diphosphate kinase B. Kind of assay: Binding affinity to NM23-H2 (unknown origin) by SPR analysis.
The target is the same in assay [5]. Nature of the assay: Binding affinity to N-terminal NT-647-NHS labeled NM23-H2 (unknown origin) after 30 mins by MST analysis. In outline: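 NM23-H2 N-terminally labeled with RED-NHS dye (20 μM protein, 30 min dark, RT), free dye removed; 200 nM labeled protein with compound from 500 μM, 16 twofold steps, 30 min RT in 50 mM Tris-HCl pH 7.4, 150 mM NaCl, 10 mM MgCl2, 0.05% Tween-20; KD at half-plateau.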

The target is the same in assay [6]. Kind of assay: Binding affinity to NM23-H2 (unknown origin) assessed as ratio of Kd for protein interaction with biotin-labeled Pu22 c-myc G-quadruplex DNA in presence and absence of compound after 1 hr by ELISA. On the technique in general: In an ELISA, binding on a coated surface is turned into a signal by an enzyme label.

T1 sequence (P22392 whole entry): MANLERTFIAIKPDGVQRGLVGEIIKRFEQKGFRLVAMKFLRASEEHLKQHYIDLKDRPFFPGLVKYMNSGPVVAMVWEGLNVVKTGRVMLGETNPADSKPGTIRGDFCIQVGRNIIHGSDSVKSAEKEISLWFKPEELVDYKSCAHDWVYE

For the molecule `O=c1c2cc(F)c(NCCCN3CCOCC3)cc2nc2n1CC/C2=C\c1ccc(N2CCCCC2)cc1`, the result in assay [1], in assay [2] and in assay [3] was inactive.
Usually Kd stands for a measure of binding affinity in units of concentration. Lower therefore signals tighter binding. Turning to `CCN(CC)CCCNc1cc2nc3n(c(=O)c2cc1F)CC/C3=C\c1ccc(OC)cc1`, the Kd in assay [4] is 15.4 µM; in assay [5], 23.5 µM. Also, the result in assay [1] and in assay [2] was inactive.
On to `O=c1c2cc(F)c(NCCCN3CCOCC3)cc2nc2n1CC/C2=C\c1ccc(F)cc1`, for which the affinity in assay [5], expressed as Kd, was 44.2 µM. The result in assay [1], in assay [2] and in assay [3] was inactive.
Consider `CN(C)CCCNc1cc2nc3n(c(=O)c2cc1F)CC/C3=C\c1ccc(O)c(O)c1`, for which the Kd in assay [4] came out at 9.2 µM; in assay [5], 10.7 µM. Also, the result in assay [1] and in assay [2] was inactive.
Turning to `CCN(CC)CCCNc1cc2nc3n(c(=O)c2cc1F)CC/C3=C\c1ccc(N2CCCCC2)cc1`, the result in assay [1], in assay [2] and in assay [3] was inactive.
Turning to `CCN(CC)CCCNc1cc2nc3n(c(=O)c2cc1F)CC/C3=C\c1ccc(OC)c(OC)c1`, the figures for the Kd in assay [4] and in assay [5] were 17.1 µM and 25.1 µM, respectively. Also, the outcome in assay [1] and in assay [2] was inactive.
Consider `COc1ccc(/C=C2\CCn3c2nc2cc(NCCCN(C)C)c(F)cc2c3=O)cc1OC`, for which the Kd in assay [4] came to 15.8 µM; in assay [5], 19.2 µM. Further, the result in assay [1] and in assay [2] was inactive.
Take `COc1cc(/C=C2\CCn3c2nc2cc(NCCCN(C)C)c(F)cc2c3=O)cc(OC)c1OC`: the figures for the Kd in assay [4] and in assay [5] were 16.8 µM and 18.4 µM, respectively. Moreover, the result in assay [1] and in assay [2] was inactive. Further, the Ratio in assay [6] fell in the range of 2.1 to 2.6.
Molecule `CCN(CC)CCCNc1cc2nc3n(c(=O)c2cc1F)CC/C3=C\c1ccc(N2CCOCC2)cc1` came in with a Kd in assay [5] of 55.3 µM. Besides, the result in assay [1], in assay [2] and in assay [3] was inactive.
With `CN(C)CCCNc1cc2nc3n(c(=O)c2cc1F)CC/C3=C\c1ccc(OCc2ccccc2)c(O)c1`, the Kd worked out at 13.2 µM in assay [4] and 16.1 µM in assay [5]. Besides, the result in assay [1] and in assay [2] was inactive. For the same molecule, the Ratio in assay [6] is above 3.
Take `CN(C)CCNc1cc2nc3n(c(=O)c2cc1F)CC/C3=C\c1ccc(OCc2ccccc2)cc1O`: the Kd in assay [4] worked out at 8.1 µM; in assay [5], 6.4 µM. Moreover, the result in assay [1] and in assay [2] was inactive. In addition, the Ratio in assay [6] is above 3.
With `CC(C)Oc1ccc(/C=C2\CCn3c2nc2cc(NCCCN(C)C)c(F)cc2c3=O)cc1`, the values for the dissociation constant (Kd) in assay [4] and in assay [5] were 9.6 µM and 15.4 µM, respectively. The outcome in assay [1] and in assay [2] was inactive. Further, the Ratio in assay [6] is above 3.
As for `CCN(CC)CCCNc1cc2nc3n(c(=O)c2cc1F)CC/C3=C\c1ccc(C(F)(F)F)cc1`, the Kd in assay [5] amounted to 59.4 µM. For the same molecule, the outcome in assay [1], in assay [2] and in assay [3] was inactive.
As for `COc1cc(/C=C2\CCn3c2nc2cc(NCCCN4CCOCC4)c(F)cc2c3=O)cc(OC)c1OC`, the dissociation constant (Kd) in assay [4] stood at 18.5 µM; in assay [5] it was 23.6 µM. Besides, the result in assay [1] and in assay [2] was inactive.
On to `CCN(CC)c1ccc(/C=C2\CCn3c2nc2cc(NCCCN4CCOCC4)c(F)cc2c3=O)cc1`, for which the result in assay [1], in assay [2] and in assay [3] was inactive.
For `CCN(CC)CCCNc1cc2nc3n(c(=O)c2cc1F)CC/C3=C\c1cc(OC)c(OC)c(OC)c1`, the Kd came out at 16.3 µM in assay [4] and 28.2 µM in assay [5]. In addition, the result in assay [1] and in assay [2] was inactive.
For the molecule `CCN(CC)CCCNc1cc2nc3n(c(=O)c2cc1F)CC/C3=C\c1ccc(C(C)C)cc1`, the result in assay [1], in assay [2] and in assay [3] was inactive.
In the case of `O=c1c2cc(F)c(NCCCN3CCOCC3)cc2nc2n1CC/C2=C\c1ccc(C(F)(F)F)cc1`, the result in assay [1], in assay [2] and in assay [3] was inactive.
Regarding `O=c1c2cc(F)c(NCCCN3CCCC3)cc2nc2n1CC/C2=C\c1ccc(OCc2ccccc2)cc1O`, the results for the Kd in assay [4] and in assay [5] were 11.5 µM and 10.8 µM, respectively. The outcome in assay [1] and in assay [2] was inactive. Also, the Ratio in assay [6] is above 3.
`C#CCOc1ccc(/C=C2\CCn3c2nc2cc(NCCCN(C)C)c(F)cc2c3=O)cc1`: the dissociation constant Kd in assay [4] came out at 25.6 µM; in assay [5], 8.9 µM. The result in assay [1] and in assay [2] was inactive.
`C#CCOc1ccc(/C=C2\CCn3c2nc2cc(NCCN(C)C)c(F)cc2c3=O)cc1`: the Kd in assay [5] came out at 27.5 µM. The outcome in assay [1], in assay [2] and in assay [3] was inactive.
As to `CC(C)c1ccc(/C=C2\CCn3c2nc2cc(NCCCN4CCOCC4)c(F)cc2c3=O)cc1`, the result in assay [1], in assay [2] and in assay [3] was inactive.
`O=c1c2cc(F)c(NCCCN3CCOCC3)cc2nc2n1CC/C2=C\c1ccc(N2CCOCC2)cc1`: the outcome in assay [1], in assay [2] and in assay [3] was inactive.
Consider `O=c1c2cc(F)c(NCCCN3CCOCC3)cc2nc2n1CC/C2=C\c1ccc(OCc2ccccc2)cc1O`, for which the Kd turned out to be 14.3 µM in assay [4] and 16.9 µM in assay [5]. The outcome in assay [1] and in assay [2] was inactive.
For the molecule `CN(C)CCCNc1cc2nc3n(c(=O)c2cc1F)CC/C3=C\c1ccc(Oc2ccccc2)cc1`, the Kd in assay [4] came out at 12.4 µM; in assay [5], 16.3 µM. Further, the outcome in assay [1] and in assay [2] was inactive.
Molecule `CN(C)CCNc1cc2nc3n(c(=O)c2cc1F)CC/C3=C\c1ccc(C=O)cc1` came in with a Kd in assay [5] of 68 µM. Further, the result in assay [1], in assay [2] and in assay [3] was inactive.
On to `COc1cc(/C=C2\CCn3c2nc2cc(NCCCN(C)C)c(F)cc2c3=O)cc(OC)c1O`, for which the values for the dissociation constant (Kd) in assay [4] and in assay [5] were 13.3 µM and 16.5 µM, respectively. Moreover, the outcome in assay [1] and in assay [2] was inactive.
Take `CCN(CC)CCCNc1cc2nc3n(c(=O)c2cc1F)CC/C3=C\c1ccc(N(CC)CC)cc1O`: the Kd in assay [4] stood at 13.9 µM; in assay [5], 11.7 µM. In addition, the outcome in assay [1] and in assay [2] was inactive. Moreover, the Ratio in assay [6] was 2.1 to 2.6.
For `O=Cc1ccc(/C=C2\CCn3c2nc2cc(NCCCN4CCOCC4)c(F)cc2c3=O)cc1`, binding in assay [4] was characterised by a dissociation constant (Kd) of 38 µM. The result in assay [1] and in assay [2] was inactive.
As for `COc1ccc(/C=C2\CCn3c2nc2cc(NCCCN4CCOCC4)c(F)cc2c3=O)cc1`, the Kd in assay [4] came out at 28.4 µM; in assay [5], 25.6 µM. In addition, the result in assay [1] and in assay [2] was inactive.
As to `O=c1c2cc(F)c(NCCN3CCCCC3)cc2nc2n1CC/C2=C\c1ccc(OCc2ccccc2)cc1O`, the Kd in assay [4] is 12.2 µM; in assay [5], 7.6 µM. Besides, the outcome in assay [1] and in assay [2] was inactive. Further, the Ratio in assay [6] is above 3.
On to `CCN(CC)c1ccc(/C=C2\CCn3c2nc2cc(NCCN(C)C)c(F)cc2c3=O)cc1`, for which, in assay [5], the Kd came out at 45.7 µM. The result in assay [1], in assay [2] and in assay [3] was inactive.
As to `O=c1c2cc(F)c(N3CCOCC3)cc2nc2n1CC/C2=C\c1ccc(OCc2ccccc2)cc1O`, the Kd in assay [5] came out at 56 µM. The outcome in assay [1], in assay [2] and in assay [3] was inactive.
As for `CCN(CC)CCCNc1cc2nc3n(c(=O)c2cc1F)CC/C3=C\c1ccc(OCc2ccccc2)cc1`, the dissociation constant Kd in assay [4] amounted to 14.6 µM; in assay [5], 20.6 µM. Further, the outcome in assay [1] and in assay [2] was inactive. In assay [6], the Ratio was above 3.
As for `CCN(CC)CCCNc1cc2nc3n(c(=O)c2cc1F)CC/C3=C\c1ccc(F)cc1`, in assay [5], the Kd worked out at 61.6 µM. In addition, the outcome in assay [1], in assay [2] and in assay [3] was inactive.
Take `CCN(CC)CCCNc1cc2nc3n(c(=O)c2cc1F)CC/C3=C\c1ccccc1OC`: the Kd in assay [5] is 72.8 µM. Besides, the result in assay [1], in assay [2] and in assay [3] was inactive.
As to `CCCOc1ccc(/C=C2\CCn3c2nc2cc(NCCCN(C)C)c(F)cc2c3=O)cc1`, the Kd in assay [4] amounted to 20.6 µM; in assay [5], 21 µM. Also, the outcome in assay [1] and in assay [2] was inactive.
